Experimental data published in ChEMBL document CHEMBL1131420 (J Med Chem, 1998).

Legend:
[1] = biological target: T1, Sodium-dependent dopamine transporter (Rattus norvegicus, UniProt P23977); experiment: (§1) Inhibitory activity on dopamine transporters of rat striated membranes using [3H]- mazindol.
In short: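 Striatal membrane homogenate was added to tubes holding drug and about 4 nM [3H]mazindol in Krebs-Ringer-HEPES (pH 7.4). Incubation was 1 h at 4 °C, followed by filtration.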

[2] = biological target: T1, Sodium-dependent dopamine transporter; experiment: Inhibitory activity determined for [3H]DA (Dopamine transporter) uptake by striated synaptosomes; format: subcellular, Brain
[3] = biological target: T1, Sodium-dependent dopamine transporter; experiment: Binding affinity for [3H]DA (Dopamine transporter) uptake by striated synaptosomes; format: subcellular, Brain
In short: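 Striatal synaptosomes in Krebs-Ringer-HEPES (125 mM NaCl, 4.8 mM KCl, 1.2 mM MgSO4, 25 mM HEPES, pH 7.4). After 30 min drug preincubation, [3H]DA was added at about 5 nM. Uptake lasted 5 min and ended by rapid filtration. […] Ki was derived by Cheng–Prusoff with Kd 57 nM. Values are the mean of 2–3 experiments.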

[4] = biological target: T1, Sodium-dependent dopamine transporter; experiment: Binding affinity of compound on dopamine transporters of rat striated membranes using [3H]- mazindol.; format: cell membranes, Membrane
In short: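 Striatal membrane homogenate was added to tubes holding drug and about 4 nM [3H]mazindol in Krebs-Ringer-HEPES (pH 7.4). Incubation was 1 h at 4 °C, followed by filtration. […] Values are the mean of 2–3 experiments.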

[5] = biological target: T2, Sodium-dependent serotonin transporter (Rattus norvegicus, UniProt P31652); experiment: Binding affinity for Serotonin transporter was determined by [3H]5-HT (serotonin) uptake by striated synaptosomes; format: subcellular, Brain
T2 sequence (P31652 whole entry): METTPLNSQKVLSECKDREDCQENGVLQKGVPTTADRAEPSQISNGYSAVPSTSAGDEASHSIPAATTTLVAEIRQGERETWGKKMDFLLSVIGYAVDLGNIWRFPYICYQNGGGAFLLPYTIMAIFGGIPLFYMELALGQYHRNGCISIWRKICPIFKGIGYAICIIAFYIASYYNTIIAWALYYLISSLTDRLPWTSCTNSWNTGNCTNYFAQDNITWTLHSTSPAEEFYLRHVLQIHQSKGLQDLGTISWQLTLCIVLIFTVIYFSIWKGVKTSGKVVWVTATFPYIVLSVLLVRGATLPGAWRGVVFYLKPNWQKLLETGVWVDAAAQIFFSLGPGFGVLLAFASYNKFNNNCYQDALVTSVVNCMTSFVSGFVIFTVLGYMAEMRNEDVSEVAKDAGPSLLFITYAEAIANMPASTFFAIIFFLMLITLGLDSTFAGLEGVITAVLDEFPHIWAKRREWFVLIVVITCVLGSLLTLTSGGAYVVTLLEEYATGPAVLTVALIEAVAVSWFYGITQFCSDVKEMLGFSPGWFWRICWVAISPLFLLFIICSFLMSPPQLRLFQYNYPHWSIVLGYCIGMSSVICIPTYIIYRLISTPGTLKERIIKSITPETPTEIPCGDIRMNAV

[6] = biological target: T2, Sodium-dependent serotonin transporter; experiment: Inhibitory activity against Serotonin transporter was determined for [3H]5-HT (serotonin) uptake by striated synaptosomes; format: subcellular, Brain
[7] = biological target: Monoamine transporters; serotonin & dopamine (Rattus norvegicus) (UniProt P31652+P23977); experiment: Ratio of Ki value for 5-HT to that of DA.; format: protein assay
Monoamine transporters; serotonin & dopamine (Rattus norvegicus), sequence (P23977 whole entry, looked up): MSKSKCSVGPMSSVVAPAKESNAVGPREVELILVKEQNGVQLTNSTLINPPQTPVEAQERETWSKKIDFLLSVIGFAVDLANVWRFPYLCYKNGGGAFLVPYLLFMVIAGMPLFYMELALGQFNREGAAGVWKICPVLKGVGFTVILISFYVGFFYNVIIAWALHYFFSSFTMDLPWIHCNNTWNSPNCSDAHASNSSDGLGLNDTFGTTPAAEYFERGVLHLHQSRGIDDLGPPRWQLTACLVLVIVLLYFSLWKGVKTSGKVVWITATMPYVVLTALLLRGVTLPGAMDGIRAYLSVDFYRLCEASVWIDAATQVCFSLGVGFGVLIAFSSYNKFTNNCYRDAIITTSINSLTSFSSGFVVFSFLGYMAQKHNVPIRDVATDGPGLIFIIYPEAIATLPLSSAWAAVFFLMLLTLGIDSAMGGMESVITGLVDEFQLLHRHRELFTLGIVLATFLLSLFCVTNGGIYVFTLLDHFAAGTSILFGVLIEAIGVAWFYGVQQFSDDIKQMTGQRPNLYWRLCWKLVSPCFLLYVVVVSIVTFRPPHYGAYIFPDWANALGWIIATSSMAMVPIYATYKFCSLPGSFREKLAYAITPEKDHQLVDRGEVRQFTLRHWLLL
Monoamine transporters; serotonin & dopamine (Rattus norvegicus), sequence (P31652 whole entry, looked up): as the sequence (P31652 whole entry) above

[8] = biological target: T1, Sodium-dependent dopamine transporter; experiment: as §1; remark: listed apart in the source
[9] = biological target: T1, Sodium-dependent dopamine transporter; experiment: Inhibitory activity on dopamine transporter of rat striated membranes using [3H]- mazindol.

T1 sequence (P23977 whole entry): as the sequence (P23977 whole entry, looked up) above

COC(=O)[C@H]1C(c2ccccc2)C[C@H]2CCC1N2C (stereo not given in full) was tested, and the IC50 [1] was 163 nM, the IC50 [2] was 57.9 nM and the Ki [3] was 53.7 nM. For the same molecule, the Ki [4] was 89.4 nM.
In the case of CCCC[C@H]1C2CC[C@H](C[C@H]1c1ccc(C)cc1)N2C, the Ki [5] is reported as 51 nM, the IC50 [1] is reported as 21.6 nM and the IC50 [2] is reported as 10.9 nM. It also gave a Ki [3] of 10.1 nM, an IC50 [6] of 55.8 nM and an Uptake ratio [7] of 5.1. The Ki [4] was 11.4 nM.
With CN1C2CC[C@@H]1CC(c1ccccc1)[C@@H]2c1ccccc1 (mixture of isomers) the IC50 [8] was 28 nM.
For CCC[C@H]1C(c2ccc(F)cc2)C[C@H]2CCC1N2C (stereo not given in full), the Ki [5] was 21.7 nM, the IC50 [1] was 10 nM and the IC50 [2] was 2.16 nM. The Ki [3] was 1.99 nM, the IC50 [6] was 23.7 nM and the Uptake ratio [7] was 10.9. The Ki [4] was 5.28 nM.
CN1C2CC[C@@H]1C[C@@H](c1ccccc1)[C@H]2c1ccccc1 was tested, and the Ki [5] was 753 nM, the IC50 [1] was 26.6 nM and the IC50 [2] was 12.6 nM. For the same molecule, the Ki [3] was 11.7 nM, the IC50 [6] was 823 nM and the Uptake ratio [7] was 64.3. For the same molecule, the Ki [4] was 13.8 nM.
For CCCC[C@H]1C(c2ccc(C)cc2)C[C@H]2CCC1N2C (stereo not given in full), the Ki [5] was 15.1 nM, the IC50 [1] was 3.43 nM and the IC50 [2] was 1.42 nM. For the same molecule, the Ki [3] was 1.31 nM, the IC50 [6] was 16.5 nM and the Uptake ratio [7] was 11.5. The Ki [4] was 1.82 nM.
CCC[C@H]1C2CC[C@H](C[C@H]1c1ccccc1)N2C was tested, and the Ki [5] was 389 nM, the IC50 [1] was 141 nM and the IC50 [2] was 32.6 nM. It also gave a Ki [3] of 30.2 nM, an IC50 [6] of 427 nM and an Uptake ratio [7] of 12.9. The Ki [4] was 74.9 nM.
CCC[C@H]1C2CC[C@H](C[C@H]1c1ccc(F)cc1)N2C gave a Ki [5] of 99.6 nM, an IC50 [1] of 37.1 nM and an IC50 [2] of 13.1 nM. For the same molecule, the Ki [3] was 12.1 nM, the IC50 [6] was 109 nM and the Uptake ratio [7] was 8.2. For the same molecule, the Ki [4] was 21.1 nM.
Cc1ccc(C2C[C@H]3CCC([C@H]2c2ccccc2)N3C)cc1 (stereo not given in full) gave a Ki [5] of 73.8 nM, an IC50 [1] of 4.98 nM and an IC50 [2] of 3.09 nM. It also gave a Ki [3] of 2.87 nM, an IC50 [6] of 80.8 nM and an Uptake ratio [7] of 25.7. For the same molecule, the Ki [4] was 2.58 nM.
In the case of COC(=O)[C@@H]1C2CC[C@H](C[C@@H]1c1ccc(C)cc1)N2C, the IC50 [9] is reported as 10.5 nM, the IC50 [2] is reported as 7.47 nM and the Ki [3] is reported as 6.92 nM. For the same molecule, the Ki [4] was 5.76 nM.
In the case of CN1C2CC[C@@H]1CC(c1ccccc1)[C@@H]2c1ccccc1 (stereo not given in full) [listing 1 of 2 here], the Uptake ratio [7] is reported as 38.1.
Cc1ccc([C@@H]2C[C@H]3CCC([C@@H]2c2ccccc2)N3C)cc1 gave a Ki [5] of 287 nM, an IC50 [1] of 5.55 nM and an IC50 [2] of 4.48 nM. For the same molecule, the Ki [3] was 4.16 nM, the IC50 [6] was 314 nM and the Uptake ratio [7] was 68.9. For the same molecule, the Ki [4] was 2.87 nM.
With CN1C2CC[C@@H]1C[C@@H](c1ccc(F)cc1)[C@H]2c1ccccc1 the Ki [5] was 122 nM, the IC50 [1] was 11.4 nM and the IC50 [2] was 4.95 nM. The Ki [3] was 4.58 nM, the IC50 [6] was 134 nM and the Uptake ratio [7] was 26.6. The Ki [4] was 6 nM.
CCC[C@H]1C2CC[C@H](C[C@H]1c1ccc(C)cc1)N2C was tested, and the Ki [5] was 50.1 nM, the IC50 [1] was 18.2 nM and the IC50 [2] was 12.8 nM. For the same molecule, the Ki [3] was 11.8 nM, the IC50 [6] was 54.8 nM and the Uptake ratio [7] was 4.25. The Ki [4] was 8.91 nM.
CN1C2CC[C@@H]1CC(c1ccccc1)[C@@H]2c1ccccc1 (stereo not given in full) [listing 2 of 2 here] gave a Ki [5] of 1100 nM, an IC50 [1] of 96.5 nM and an IC50 [2] of 31.1 nM. For the same molecule, the Ki [3] was 28.9 nM, the IC50 [6] was 1200 nM and the Ki [4] was 49.9 nM.
CCC[C@H]1C(c2ccc(C)cc2)C[C@H]2CCC1N2C (stereo not given in full) was tested, and the Ki [5] was 10.3 nM, the IC50 [1] was 2.97 nM and the IC50 [2] was 1.19 nM. For the same molecule, the Ki [3] was 1.1 nM, the IC50 [6] was 11.3 nM and the Uptake ratio [7] was 9.35. It also gave a Ki [4] of 1.57 nM.
Molecule CCC[C@H]1C(c2ccccc2)C[C@H]2CCC1N2C (stereo not given in full) has a Ki [5] of 86.8 nM, an IC50 [1] of 23.1 nM and an IC50 [2] of 7.46 nM. The Ki [3] was 6.89 nM, the IC50 [6] was 95.4 nM and the Uptake ratio [7] was 12.6. It also gave a Ki [4] of 12.2 nM.
